A3G deaminase: blocks human APOBEC3G single-stranded DNA deamination | 0.28% of 330,000 active | recombinant A3G, ssDNA deamination FAM/TAMRA fluorescence | inhibition, % at 20 µM | Q9HC16;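 active means inhibition of at least 40% at 20 µM, with no more than 30% in the related APOBEC3A deaminase screen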;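 further: plate controls were DMSO wells with A3G for no effect and wells lacking A3G enzyme for full effect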
CXCR6 inh: blocks human CXCR6 beta-arrestin recruitment | CHO-K1 PathHunter CXCR6 beta-arrestin, luminescence | O00574 | 0.36% of 360,000 active | inhibition, % at 20 µM | AID 602244; in the data active means inhibition above about 34%, passing the limit was not always enough;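 further: antagonist mode with CXCL16 agonist at 10 nM final; 0% = 10 nM CXCL16 with DMSO and 100% = unstimulated wells without agonist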
Target sequence (O00574 whole entry, looked up): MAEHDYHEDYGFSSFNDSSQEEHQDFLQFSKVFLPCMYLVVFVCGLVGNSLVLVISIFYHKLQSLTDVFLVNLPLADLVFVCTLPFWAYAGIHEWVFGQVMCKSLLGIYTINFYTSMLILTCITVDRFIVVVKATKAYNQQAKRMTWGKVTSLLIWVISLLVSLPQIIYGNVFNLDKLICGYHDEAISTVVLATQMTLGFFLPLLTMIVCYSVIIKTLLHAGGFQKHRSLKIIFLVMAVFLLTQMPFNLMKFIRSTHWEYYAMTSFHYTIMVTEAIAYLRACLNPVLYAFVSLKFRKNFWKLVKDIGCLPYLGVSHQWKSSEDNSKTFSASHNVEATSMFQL
APJ agonist: activates the human apelin receptor APJ. activation, % at 20 µM. 0.11% of 330,000 active. CHO-K1 APJ PathHunter beta-arrestin, luminescence; 0% DMSO wells, 100% apelin;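 active means activation more than six SD over the plate average, tested at 20 µM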;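 further: 0% = DMSO alone and 100% = apelin-13 at 10 nM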
Target sequence (P35414 whole entry, looked up): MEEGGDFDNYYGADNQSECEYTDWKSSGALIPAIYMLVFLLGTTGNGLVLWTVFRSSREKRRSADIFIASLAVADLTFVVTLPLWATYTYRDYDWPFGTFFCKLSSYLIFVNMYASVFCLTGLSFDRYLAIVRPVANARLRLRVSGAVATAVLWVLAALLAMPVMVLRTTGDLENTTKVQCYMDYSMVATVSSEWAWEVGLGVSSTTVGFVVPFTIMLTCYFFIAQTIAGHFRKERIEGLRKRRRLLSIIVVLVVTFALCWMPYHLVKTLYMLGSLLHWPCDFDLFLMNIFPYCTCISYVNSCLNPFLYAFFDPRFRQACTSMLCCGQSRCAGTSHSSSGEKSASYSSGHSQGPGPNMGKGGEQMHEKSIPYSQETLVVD
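Assay system: CHO-K1 cells stably expressing ProLink-tagged human APJ and arrestin–beta-gal acceptor. Compound dosing: 20 µM single point, 1% DMSO. Times: 16-18 h seeding, 90 min dark compound exposure, 60 min detection. Detection: beta-gal luminescence. Evaluation: APJ–arrestin association signal. Controls: negative DMSO alone, positive Apelin-13 at 10 nM.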
APJ antagonist: APJ receptor antagonism | CHO-K1 APJ beta-arrestin complementation, luminescence | 0.32% of 330,000 active | inhibition, % at 20 µM | P35414;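 active means inhibition above about 40% at 20 µM, limit read from the data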;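 further: cells challenged with 10 nM apelin-13 agonist together with compound; plate controls were apelin-13 plus DMSO wells for no effect and DMSO wells lacking apelin-13 for full effect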
A3A deaminase: inhibitors of human APOBEC3A DNA deaminase | inhibition, % at 20 µM | 0.41% of 330,000 active | recombinant A3A, FAM/TAMRA ssDNA deamination fluorescence;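 active means at least 40% inhibition at 20 µM here, with at most 30% in a related deaminase screen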;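 further: plate controls were A3A with DMSO for no effect and wells lacking A3A enzyme for full effect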
CCR6 antag: CCR6 (human) receptor antagonism | P51684 | CHO-K1 CCR6 PathHunter beta-arrestin, luminescence, CCL20-stimulated | inhibition, % at 20 µM | 0.49% of 340,000 active;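 active means compounds whose inhibition of the agonist-driven luminescence signal at 20 µM reaches about 50%, limit read from the data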;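 further: cells stimulated with CCL20 at 14 nM final; plate controls were DMSO with CCL20 for no effect and DMSO without agonist for full effect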
APJ ag confirm: confirmation of human APJ apelin receptor agonists | shares compounds with APJ agonist | CHO-K1 APJ PathHunter beta-arrestin, luminescence | activation, % at 20 µM | 10% of 310 active | AID 2764;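 active means activation above 40%, taking the highest of four retests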;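 further: plate controls were DMSO wells for no effect and apelin-13 at 10 nM for full effect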
APJ antag conf: APJ receptor antagonism confirmation. shares compounds with APJ antagonist. APJ beta-arrestin recruitment, luminescence, antagonist mode. inhibition, % at 20 µM. 66% of 950 active; in the data active means inhibition above about 50%
A3A conf: confirmation of human APOBEC3A DNA deaminase inhibitors | shares compounds with A3A deaminase | recombinant A3A, ssDNA deaminase UDG fluorescence assay | inhibition, % at 20 µM | 63% of 1,400 active;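 active means inhibition reaching a set limit, 80% of the first screen's cutoff, at 20 µM in any replicate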;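 further: plate controls were DMSO wells with A3A for no effect and wells lacking A3A enzyme for full effect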
UDG ctr A3A: inhibits UDG, flagging false APOBEC3A inhibitors | shares compounds with A3A deaminase | UDG counterscreen, FAM/TAMRA uracil oligo fluorescence | inhibition, % at 20 µM | 1,000 tested, under 10 active | AID 504714; call rule not given here
The depositor's hits bear a star; · = no result given. Most compounds without a hit are left out; they make up all but 1.4% or so of the library.

SMILES | A3G deaminase | CXCR6 inh | APJ agonist | APJ antagonist | A3A deaminase | CCR6 antag | others
CC(=O)O/C(=C1\CC2C3CC=C4CC(OC(C)=O)CCC4(C)C3CCC2(C)C1=O)C(F)(F)F (stereo not drawn) | · | 62.2* | · | · | · | 82.6*
Nc1c(C(=O)OCc2ccccc2)c2nc3ccccc3nc2n1Cc1cccs1 | -7.1 | 33.1 | -10.8 | 63.0* | -3.0 | -0.1 | APJ antag conf=-11.3
CCOc1ccc(N2C(=O)/C(=C/c3ccco3)C(=O)NC2=S)cc1 | 46.9 | 58.0* | -0.2 | 10.0 | 72.8 | 78.6*
c1ccc(C2(NC3=NCCO3)CCCCC2)cc1 | · | 6.7 | · | · | · | ·
c1ccc2c(c1)CN(Cc1ccc3c(c1)OCO3)Cc1cnnn1-2 | · | 6.0 | · | · | · | ·
C=CC(=O)NCNC(=O)C=C | -7.8 | -5.8 | 2.5 | -3.6 | -6.2 | 4.5
CCS(=O)(=O)CCSP(=O)(OC)OC | · | 0.9 | · | · | · | 5.5
CN1C(=O)C(=Cc2ccc(N3CCOCC3)o2)C(=O)N(C)C1=O | -2.9 | 1.6 | -3.1 | 9.0 | -2.8 | 17.0
CCOC(=O)[C@]12Cc3cc(Cl)ccc3[C@H]1N(C1CCCCC1)C(=O)c1ccccc12 | · | 21.0 | · | · | · | ·
Cc1ccc(-n2c(=O)[nH]c3ccccc3c2=O)cc1[N+](=O)[O-] | · | 3.7 | · | · | · | ·
CCOP(=O)(OCC)C1(O)C(=O)Nc2ccccc21 (stereo not drawn) | -3.6 | 2.4 | -3.5 | 2.8 | 3.0 | 2.2
O=C1/C(=C/c2ccccc2)C[C@@]2(O)[C@H]3Cc4ccc(O)c5c4[C@@]2(CCN3CC2CC2)C1O5 (stereo partly drawn) | 3.3 | 58.1* | -8.9 | 55.6* | 0.9 | 79.5* | APJ antag conf=92.6*
Cc1cc(C)cc(N2C(=O)NC(=O)/C(=C\C=C\c3ccco3)C2=O)c1 | · | 18.3 | · | · | · | 23.8
CC(=O)c1c(C)[nH]c(C(=O)N2CCC3(CC2)OCCO3)c1C | -11.0 | -8.9 | 1.8 | -5.9 | -4.7 | 16.3
CC(C)(C)C(=O)c1cn(CC(=O)NCc2ccco2)c2ccccc12 | 14.8 | -6.7 | -2.7 | 14.0 | 59.0* | -17.4 | A3A conf=45.5*;UDG ctr A3A=-1.6
CCC1(CCC(C)C)C(=O)NC(=O)N(c2ccccc2)C1=O (stereo not drawn) | · | 0.9 | · | · | · | ·
CCOc1cc2[nH]c(=S)n(CCCC(=O)N3CCC4(CC3)OCCO4)c(=O)c2cc1OCC | -1.4 | -1.4 | 34.8* | 2.2 | -0.9 | -9.2 | APJ ag confirm=22.3
CCc1ccc(N2C(=O)NC(=O)/C(=C\C=C\c3ccco3)C2=O)cc1 | 16.2 | 34.4 | -1.8 | -10.4 | 25.4 | 36.3
C[N+]1(C)CCN(c2ccccc2)CC1 | 27.2 | 9.6 | 1.6 | -4.3 | 73.0* | 14.7 | A3A conf=77.7*;UDG ctr A3A=0.0
CCc1nn2c(=O)c(F)c(N3CCNCC3)nc2s1 | · | -3.9 | · | · | · | ·
CCCCCCn1c(=O)c(C(=O)Nc2c(C)n(C)n(-c3ccccc3)c2=O)c(O)c2ccccc21 | 0.2 | 18.8 | -1.4 | 7.3 | -6.7 | 21.1
Cc1ccc(N2C(=O)NC(=O)/C(=C/C=C/c3ccco3)C2=O)cc1 | 24.0 | 36.5 | 3.0 | -38.2 | 28.5 | 53.2*
NC(=O)CSc1nnc([C@@H](N)Cc2c[nH]c3ccccc23)o1 | 2.5 | -11.3 | -2.5 | -14.4 | 1.7 | -24.6
CCCC[N+]12CCC(CC1)C(C(=O)c1cccs1)C2 (stereo not drawn) | 22.2 | -13.0 | -2.1 | 5.9 | 67.3* | -2.5 | A3A conf=77.6*;UDG ctr A3A=2.5
CCC1CCCCN1CC(=O)c1ccc(OC(F)F)cc1 (stereo not drawn) | -2.6 | 8.2 | -5.1 | 44.4* | 1.4 | 24.5 | APJ antag conf=51.7*
SMILES | A3G deaminase | CXCR6 inh | APJ agonist | APJ antagonist | A3A deaminase | CCR6 antag | others
S=C(NCCc1ccccc1)N1Cc2cc(N3CCCCC3)ccc2-n2nncc2C1 | · | -1.8 | · | · | · | ·
CN1C(=O)NC(=O)/C(=C\c2ccc([N+](=O)[O-])o2)C1=O | 26.2 | 0.5 | 2.2 | -38.2 | 65.2* | 3.0 | A3A conf=54.5*
CCN(CC)P(=O)(c1n(CC)cc[n+]1CC)N(CC)CC | 28.0 | 3.2 | -2.3 | 3.2 | 85.6* | 13.2 | A3A conf=73.0*;UDG ctr A3A=-2.2
CN1C(=O)NC(=O)/C(=C/c2ccc([N+](=O)[O-])o2)C1=O | 31.3 | · | 3.5 | -24.5 | 66.3 | -3.8
CC1CCCC(C2(O)C(=O)Nc3ccccc32)C1=O (stereo not drawn) | 9.7 | 5.8 | -1.9 | 7.1 | 67.7* | -4.6 | A3A conf=73.8*;UDG ctr A3A=-2.5
Cc1ccc(N2C(=O)NC(=O)/C(=C/c3cnn(-c4ccc(C)cc4)c3)C2=O)cc1 | -7.2 | 43.2* | 0.2 | 11.9 | -6.6 | 49.4
Cc1cc(O)c(CN2CCN(c3ccccc3)CC2)cc1C | 5.8 | -0.5 | -1.8 | -1.2 | 4.4 | 8.2
CCOc1c(P(=S)(N(C)C)N(C)C)c(C)nn1-c1ccccc1 | 5.3 | 0.7 | -1.5 | -3.4 | 42.1* | 7.2 | A3A conf=4.1
C[n+]1ccc(-c2ccncc2)cc1 | 25.2 | 1.0 | 2.6 | 6.5 | 74.1* | 10.7 | A3A conf=76.6*;UDG ctr A3A=-2.8
O=C(CN1CCCCC1)c1cccc(Br)c1 | 0.6 | 27.6 | -6.2 | -12.4 | -0.1 | 67.9*
CSc1ncc(/C=C2/C(=O)NC(=O)N(c3ccc(C)cc3)C2=O)cn1 | -3.3 | 1.9 | 0.6 | 15.9 | -4.4 | 7.8
C[C@]12CCC3C(CC[C@H]4C[C@@H](O)CC[C@]34C)C1CC[C@@H]2N (stereo partly drawn) | 6.4 | -2.8 | 0.6 | -4.6 | 4.8 | 15.7
CCCCn1c(NC(=O)c2ccc(Br)o2)c(C(=O)OCC)c2nc3ccccc3nc21 | -4.1 | 22.9 | -10.9 | 62.8* | 2.0 | 42.8
O=C1NC(=O)N(c2ccccc2)C(=O)/C1=C\C=C\c1ccccc1 | 12.7 | 52.7* | 5.5 | -0.4 | 0.6 | 33.2
CCC1(CC)COP(=O)(OCC(Cl)CCl)OC1 (stereo not drawn) | · | 1.2 | · | · | · | 0.5
N#Cc1c(/N=C/c2ccc(O)cc2O)sc2c1C1CCN2CC1 | -21.7 | 8.5 | -7.3 | 42.3* | -9.3 | 38.5 | APJ antag conf=35.7
CN1C(=O)C(=Cc2ccc(N3CCCCCC3)o2)C(=O)N(C)C1=S | -9.9 | 19.4 | -5.5 | 47.3* | -2.6 | 34.3 | APJ antag conf=79.4*
Cc1ccccc1-n1c(/C=C/c2ccccn2)nc2ccccc2c1=O | -4.7 | 7.7 | -3.5 | -13.2 | -4.2 | 13.0
CN1C2CCC1/C(=C/c1ccccn1)C(=O)/C2=C\c1ccccn1 | · | 37.8* | · | · | · | 48.5
CC12CCC(=O)C=C1CCC1C2CCC2(C)C(O)(C(=O)CO)CCC12O (stereo not drawn) | · | 2.8 | · | · | · | 6.4

Screening results (PubChem BioAssay)
